# Data taken from ChEMBL document CHEMBL4513216, “Probing the Open Global Health Chemical Diversity Library for Multistage-Active Starting Points for Next-Generation Antimalarials” (ACS Infect Dis, 2020).
# Assay: Toxicity liver stage against HepG2, at 10uM
# Format: cell-based
# Set-up: test concentration 10 uM, cell line HepG2-A16-CD81EGFP
# Details: human, HepG2-A16-CD81EGFP cells; read-out: INHIBITION
# Procedure, shortened: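 Uninfected HepG2-A16-CD81EGFP cells, 3 × 10^3 per well, 1536-well, plated on prespotted compound at 10 μM final, parasite-free screening media added to match infected plates; puromycin 10 μM positive, DMSO 0.5% negative; run in parallel with 48 h PbLuc assay at 37 °C, 5% CO2; viability by CellTiter-Glo luminescence, normalized to controls.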
row,SMILES,cytotoxicity at 10 µM [%]
1,CS(=O)(=O)c1ccc(O[C@H]2COCCN(Cc3ccncc3)C2)cc1,-5.33
2,CNC(=O)C(C)(C)N1CCC[C@H]1C(=O)NC1CC1,4.82
3,CC(C)c1noc([C@@H]2C[C@H](NS(=O)(=O)Cc3ccccc3)CN2C)n1,-2.1
4,O=C(c1cccnc1SCc1ccccc1)N1CC[C@@H](O)C1,-2.04
5,CC(=O)N1N=C(c2ccco2)OC1C(=O)N(CC(C)C)CC(C)C (configuration not stated),-1.31
6,Nc1cccnc1N1CCN(c2ccccc2)CC1,-2.95
7,CSCC[C@H](NC(=O)CCn1ccc2c(Cl)cccc21)C(=O)O,2.42
8,O=C(NC1CC1)c1cccc(Oc2ccc3nncn3n2)c1,-5.29
9,Cc1cc(Br)c2c(c1)C1(CC(=O)Nc3c1cnn3C(C)C)C(=O)N2 (configuration not stated),-10.3
10,CS(=O)(=O)N1CCC(CNC(=O)C2CCCC2)CC1,1.2
11,CC(=O)N1CCC2(CC1)CN(C(=O)c1ccc3c(c1)OCCO3)C2,9.15
12,CN1C(=O)CC[C@@H]2[C@H]1CCN2S(=O)(=O)c1cccs1,-1.54
13,CCNC(=O)N1CCC2(CC1)CCn1c(-c3ccccc3)cnc12,-8.19
14,CCOCC1CN(c2ncc(F)cn2)Cc2cn(CC)nc21 (configuration not stated),8.31
15,O=C(c1ccnnc1)N1CCc2onc(CN3CCCC3)c2C1,7.31
16,O=C(CO)N1CC2(CCN(c3ccccc3)C2)C1,8.98
17,CCN1CC2(CCN(C(=O)N(C)C)CC2)COc2ccccc2S1(=O)=O,6.55
18,CN(C)CCN1CCN(CC2CC2)c2ncccc2C1,-3.03
19,Cc1cccc(N2CC3(CCN(S(=O)(=O)c4ccccc4)C3)CC2=O)c1 (configuration not stated),11
20,CCCN1C(=O)CC(N2CCN(c3ccc(F)cc3)CC2)C1=O (configuration not stated),-3.03
21,CN1CCN(c2nc(O)c3c(-c4ccccn4)ccnc3n2)CC1,-6.6
22,Cc1ccc(OCc2ccc(C(=O)O)s2)cc1C,9.18
23,O=C(NCc1ccccc1)NCc1nc(-c2ccncc2)n[nH]1,0.449

row,SMILES,cytotoxicity at 10 µM [%]
1,CCc1nnc(Nc2cccc(C3CCCN(CC(C)(C)C)C3)n2)s1 (configuration not stated),-33.9
2,COCC(=O)N1CCCCC1c1ccncn1 (configuration not stated),-27.8
3,CN1CC(c2cc(O)nc(NCc3cccc(F)c3)n2)CC1=O (configuration not stated),1.96
4,CC(NC(=O)N1CCS(=O)(=O)CC1)c1ccc(F)cc1Cl (configuration not stated),-1.28
5,CSc1ccsc1C(=O)NCCNC(=O)C1CC1,1.93
6,CCC(CC)c1cc(C(=O)N2CCN(C(C#N)C(C)C)CC2)on1 (configuration not stated),1.87
7,CCCC(C)CS(=O)(=O)NCc1cccnc1N(C)C (configuration not stated),2.96
8,COC(=O)C1CCCCN1C(=O)c1ccc(N(C)C)cc1F (configuration not stated),5.97
9,CCc1ncc(CN(C)C2CCN(c3sccc3C#N)C2=O)s1 (configuration not stated),-0.876
10,COc1ccc(C)cc1CN(C)CC(N)=O,-0.691
11,CN(C)c1nc(CNC(=O)NC2COc3ccccc32)cs1 (configuration not stated),-3.38
12,CC(Cc1ccc(C(F)(F)F)cc1)C(=O)N1CCCS1(=O)=O (configuration not stated),-1.01
13,CC(NC(=O)CCNC(=O)c1ccoc1)c1ccccc1 (configuration not stated),5.66
14,CC(C)c1nccn1CCC(=O)NCC(C)(O)c1ccco1 (configuration not stated),1.23
15,CNS(=O)(=O)c1ccc(CNC(=O)C2CCCN(C)C2)cc1 (configuration not stated),-10.5
16,CC(C)N1CCCC(CNC(=O)c2ccnc(-n3ccnc3)c2)C1 (configuration not stated),-6.23
17,Cc1cc(NC(=O)NCCOc2ccc(Cl)cn2)no1,9.08
18,Cn1cc(N2CCCC(Nc3ccc4c(c3)CCC(=O)N4)C2=O)cn1 (configuration not stated),-1.56
19,O=C(Cc1cccs1)NCc1ccnc(OC2CCOCC2)c1,-1.22
20,CCOCCOC(C)C(=O)Nc1ccc2c(ccn2CC)c1 (configuration not stated),3.99
21,O=C(c1ccc(-n2cccc2)c(F)c1)N1CCCN2CCCC2C1 (configuration not stated),-2.45
22,CN(C)CCN1CCC(NC2CSCCc3ccccc32)CC1 (configuration not stated),-8.77
23,N#Cc1cc(NC(=O)c2cscn2)ccc1N1CCC(O)CC1,6.59

row,SMILES,cytotoxicity at 10 µM [%]
1,O=C(NCc1ccccc1Cn1cncn1)N1CCCC1,-5
2,CCn1nc2c(cc1=O)CN(CC(=O)Nc1cc(C)no1)CC2,-5.22
3,COCCN1CCC(NC(=O)C(C)C)CC1,-2.45
4,CC(C)(C)C(=O)NCC(=O)NC1CC(c2cccc(Cl)c2)C1 (configuration not stated),-1.72
5,CC(C(=O)N1CCc2ccccc21)N1CCc2cncnc2C1 (configuration not stated),0.693
6,O=C(Nc1cc(C2CCOCC2)[nH]n1)c1ccc(Cl)cn1,0.78
7,COc1ccccc1CNC(=O)CNc1ccccc1C(C)=O,4.7
8,Cc1cccc(N(CCC#N)S(=O)(=O)CC2CCCCO2)c1 (configuration not stated),6.48
9,CC(C1CC1)n1nccc1NC(=O)CN(C)C(=O)OC(C)(C)C (configuration not stated),0.258
10,Cc1cccc(C(C)(C)CNC(=O)CCSc2nnnn2C)c1,-1.09
11,Cc1ccc(N2CCCC(N3CCC(N(C)C)CC3)C2=O)cc1 (configuration not stated),-5.16
12,Cc1cccc(NC(=O)CCNCc2c(C)nn(C)c2N(C)C)n1,7.82
13,CCOc1ccc(CN2C(=O)CC3(CCCC3)C2=O)nc1,-4.01
14,CCOCC(=O)N(C)c1ccc(F)c(Cl)c1,-3.99
15,CCc1nsc(N2CCc3sccc3C2)n1,1.56
16,COCCCNC(=O)C1(NC(=O)c2ccc3[nH]ncc3c2)CCCC1,-1.62
17,O=S1(=O)CCC(N(CCc2ccc3c(c2)CCO3)C2CC2)C1 (configuration not stated),-0.532
18,O=C(NCCn1cccc1)c1c(O)cc(F)cc1F,-5.22
19,CCC(CC)c1cc(CNC(=O)N2CCCC(N(C)C)C2)on1 (configuration not stated),1.47
20,CC(=O)N1CCN(Cc2nnc(C(C)(C)C)o2)CC1,-0.549
21,CCc1nc(C2CCCN2Cc2nc(C3CC3)no2)no1 (configuration not stated),-21.4
22,Cc1nc(C)n(CC2CN(CCc3ccncc3)CCO2)n1 (configuration not stated),-14.7
23,O=C(CC1CN(Cc2ccccc2)CCO1)Nc1ccccc1F (configuration not stated),-2.05

row,SMILES,cytotoxicity at 10 µM [%]
1,Cc1ccc(C(=O)N2C[C@H](OCC3CCOCC3)[C@H]3OCCC[C@H]32)o1,-0.714
2,CO[C@H]1CNC[C@@H]1NC(=O)c1cc(C)nc2c(C)cc(C)cc12,4.12
3,Cc1nc(O)cc(CN2CC=C(c3cnn(C(C)(C)C)c3)CC2)n1,-7.17
4,CCc1nnsc1C(=O)NCCC1CN(C(C)C)CCO1 (configuration not stated),-7.07
5,COc1nc2c(cc1C(=O)N1CCCCC1c1ccccn1)CCC2 (configuration not stated),-12.5
6,CCCOC(=O)N1CCCn2nc(C(=O)Nc3ccccc3)cc2C1,7.23
7,COc1cccc(-c2n[nH]cc2C(=O)NC(C)c2n[nH]c(C)n2)c1 (configuration not stated),-6.26
8,Cn1cc(CNCC2(O)CCCN(Cc3ccc(F)c(F)c3)C2=O)cn1 (configuration not stated),-14.5
9,CCC(C(=O)N(C)Cc1cc(C2CC2)[nH]n1)n1cccn1 (configuration not stated),-8.35
10,Cc1cncc(C(=O)N2CCC3(CC2)C(=O)Nc2ccccc23)c1,-137
11,COc1ccc(N2CCN(C(=O)CCn3nnnc3C)CC2(C)C)cc1,10.4
12,CCN(CCc1nc2cc(C)ccc2[nH]1)C(=O)[C@@H](N)CCSC,-9.28
13,Cc1cc(C)c2nc(CN(C)C(C)c3ccncn3)cc(O)c2c1 (configuration not stated),4.11
14,O=C1CCC2(CCN(Cc3ncccn3)CC2)CN1CCCO,-8.11
15,COC1CCN(S(=O)(=O)NCC2COc3ccccc3C2)CC1 (configuration not stated),-1.08
16,CCn1nc(C)c(CN(CCOC)C(=O)c2ccccc2N(C)C)c1C,-1.14
17,Cc1ccncc1C(=O)N1CCCC(C(=O)CCc2ccccc2)C1 (configuration not stated),18
18,CN(Cc1csc(-c2cccs2)n1)C(=O)CCn1ccccc1=O,22.7
19,Cc1ccc(NC2CCN(C(=O)c3cnn(C(C)(C)C)c3)CC2)nn1,-0.939
20,CC(C)(C)c1ncc(C(=O)NCCNS(C)(=O)=O)s1,-6.14
21,COc1ccc(NC(=O)C(C)n2cncn2)cn1 (configuration not stated),-16.4
22,CC(C)CN(Cc1nc2c(cnn2C)c(=O)[nH]1)CC(C)C,-5.36
23,Cc1csc(N2CCCN(C(=O)C3(C#N)CCCC3)CC2)n1,-1.01

row,SMILES,cytotoxicity at 10 µM [%]
1,CC(C)c1ncc2c(n1)CN(Cc1cccc(C(N)=O)c1)CC2,-9.17
2,COC(=O)c1ccc(N2CCN(C(=O)c3ccco3)C(C)C2)cc1 (configuration not stated),-8.15
3,CCCc1noc(CCC(=O)N2CCCC2c2cccc(OC)c2)n1 (configuration not stated),-9.71
4,c1ncn(CC2CCCN(Cc3nc(-c4ccoc4)no3)C2)n1 (configuration not stated),-1.43
5,c1ccc2nc(N3CCOC(Cn4cccn4)C3)cnc2c1 (configuration not stated),-9.86
6,Cc1cnn(CC(C)NCc2ccc(OCc3nccn3C)cc2)c1 (configuration not stated),-10.7
7,CCc1n[nH]c(C2CN(C(=O)Cc3cccs3)CCO2)n1 (configuration not stated),2.83
8,Cc1nn(C)c(C)c1C1CCCN1Cc1nc2ccccc2c(=O)[nH]1 (configuration not stated),-15.9
9,CCN(Cc1nc2c(cnn2C)c(=O)[nH]1)c1cccc(F)c1,-0.746
10,CCOCC1CC2(CCN(C(=O)c3ccc4ccccc4n3)CC2)CO1 (configuration not stated),3.79
11,Cc1noc(C)c1CN1CCn2cc(CN3CCCCC3)nc2C1,8.95
12,Cc1occc1C(=O)N1CCC2(CCN(Cc3cccs3)C2)CC1,-4.58
13,CC(C)NC1CCc2c(ccc(=O)n2CCN(C)C)C1 (configuration not stated),-1.7
14,CCc1cnc(N2CC[C@H]3[C@H]2CC(=O)N3c2cccnc2)nc1,-9.62
15,O=C(NCC1CC1)[C@@H]1CC[C@@H]2[C@@H](CCN2Cc2ccco2)O1,4.62
16,O=C(CC1CC1)N1CC[C@@H]2[C@H](CC1)N(Cc1cccnc1)CCS2(=O)=O,5.96
17,c1cnc(N2CCN(C3CCC[C@@H]4CN(CC5CC5)C[C@H]34)CC2)nc1 (some centres not stated),8.97
18,CN1CCN(Cc2cccnc2)C2(CCN(C3CCOCC3)C2)C1=O (configuration not stated),-5.87
19,CC(C)NC1CC2(CCNCC2)c2cc(F)ccc21 (configuration not stated),-9.05
20,COCCN1C(=O)[C@@H]2CC[C@H]1CN(c1ncccn1)C2,7.01
